STAT1 activator: activators of IFN-gamma induced STAT1 signaling; NIH 3T3 STAT1-luciferase reporter, luminescence; 100% = IFN-gamma alone, no compound; activation (% of control), % at 5.5 µM; 200,000 tested, 2.6% active; AID 932;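 active = activation above the screen-wide mean activation plus 3 SD, cut at about 130% in these data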
APP 5'UTR act: activates APP 5'UTR luciferase reporter | 190,000 tested, 1% active | AID 1276 | activation, % at 2 µM | SH-SY5Y APP 5'UTR luciferase reporter, luminescence; zero percent = DMSO vehicle wells;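 active = activation above a set limit, based on mean plus 3 SD of controls, cut at about 140% in these data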
FLuc stim CS: affects firefly luciferase, flagging false hits in luciferase stimulation screens; 200,000 tested, under 10 active; P08659; activation factor at 10 µM; ATPlite luciferase biochemical, luminescence, 10 min; 0 = ATP-free wells, 1 = DMSO control;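 active = luciferase activation factor, scaled between plate controls, of at least 2 with compound at 10 µM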
Target sequence (P08659 whole entry, looked up): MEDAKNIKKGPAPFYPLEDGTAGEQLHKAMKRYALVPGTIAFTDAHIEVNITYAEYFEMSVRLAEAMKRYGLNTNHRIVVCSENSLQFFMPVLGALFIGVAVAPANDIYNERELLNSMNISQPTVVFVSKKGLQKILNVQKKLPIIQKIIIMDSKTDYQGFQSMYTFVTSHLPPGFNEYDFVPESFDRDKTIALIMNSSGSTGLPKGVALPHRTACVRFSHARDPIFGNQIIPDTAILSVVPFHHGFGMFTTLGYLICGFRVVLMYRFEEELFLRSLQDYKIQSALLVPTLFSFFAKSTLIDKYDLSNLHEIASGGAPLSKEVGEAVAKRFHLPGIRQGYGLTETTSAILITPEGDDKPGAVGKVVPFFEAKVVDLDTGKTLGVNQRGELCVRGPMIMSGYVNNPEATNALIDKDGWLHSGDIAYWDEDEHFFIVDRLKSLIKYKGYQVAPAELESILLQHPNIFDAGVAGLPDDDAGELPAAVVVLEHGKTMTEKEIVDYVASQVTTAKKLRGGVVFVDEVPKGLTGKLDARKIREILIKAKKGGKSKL
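Assay system – cell-free luciferase reagent · Medium – PBS-based ATP solution · Dosing – test compounds dosed from 2 mM stocks in 100% DMSO · Timing – 10 min, room temperature · Technique – light output (luminescence) · Measure – luminescence gain marking luciferase activators · Controls – No-ATP low control, compound-free enzyme-plus-ATP high control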
FLuc inh counter: inhibits firefly luciferase, flagging false hits in luciferase inhibition screens; AID 1006; ATPLite firefly luciferase biochemical luminescence, 10 min; 200,000 tested, 1.5% active; P08659; inhibition, % at 10 µM;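 active = inhibition above about 50% when tested at 10 µM, limit read from the data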
NF-kB neuron act: NF-kB expression increase, human neuronal cells. fold change at 12.5 µM. AID 1239. NF-kB reporter expression; stronger effect = higher value. 190,000 tested, 1.6% active; in the data active = fold change above about 3.3
A number is an active result. An excerpt weighted towards active compounds, which were near 4.3% of everything screened.

Results for COc1ccc(-c2noc(-c3ccoc3C)n2)cc1OC ?
STAT1 activator: 143; APP 5'UTR act: inactive; FLuc stim CS: inactive; FLuc inh counter: inactive; NF-kB neuron act: 3.6

Results for CC(=O)Nc1nc(-c2ccc3c(c2)CCO3)cs1 ?
STAT1 activator: 141; APP 5'UTR act: inactive; FLuc stim CS: inactive; FLuc inh counter: inactive; NF-kB neuron act: inactive

What do the screens show for `Cc1nnsc1S(=O)(=O)Cc1ccccc1C(F)(F)F`?
STAT1 activator: inactive; APP 5'UTR act: inactive; FLuc stim CS: inactive; FLuc inh counter: inactive; NF-kB neuron act: inactive

What do the screens show for `CCCNC(=O)c1cc(-c2ccc(Br)cc2)on1`?
STAT1 activator: inactive; APP 5'UTR act: inactive; FLuc stim CS: inactive; FLuc inh counter: inactive; NF-kB neuron act: 3.6

Results for Cc1ccc(C(=O)N/C(=C\c2ccccc2)C(=O)NCc2cccnc2)cc1 ?
STAT1 activator: inactive; APP 5'UTR act: inactive; FLuc stim CS: inactive; FLuc inh counter: inactive; NF-kB neuron act: inactive

How did O=C(CSCc1ccccc1Cl)Nc1ccc2c(c1)OCCO2 do in these assays?
STAT1 activator: inactive; APP 5'UTR act: 137; FLuc stim CS: inactive; FLuc inh counter: inactive; NF-kB neuron act: inactive

How did O=C(Nc1ccccc1)c1ccc2ccccc2n1 do in these assays?
STAT1 activator: inactive; APP 5'UTR act: 179.0; FLuc stim CS: inactive; FLuc inh counter: 52.5; NF-kB neuron act: 6.63

How did c1coc(CNc2nc(-c3cccs3)cs2)c1 do in these assays?
STAT1 activator: inactive; APP 5'UTR act: inactive; FLuc stim CS: inactive; FLuc inh counter: inactive; NF-kB neuron act: inactive

Results for Fc1ccccc1CSCc1nc2ccccc2[nH]1 ?
STAT1 activator: 131; APP 5'UTR act: inactive; FLuc stim CS: inactive; FLuc inh counter: inactive; NF-kB neuron act: inactive

What do the screens show for `CCCc1cc(C(=O)NNC(=S)Nc2cccc(C)c2)cs1`?
STAT1 activator: 142; APP 5'UTR act: inactive; FLuc stim CS: inactive; FLuc inh counter: inactive; NF-kB neuron act: inactive

Results for O=C(c1ccccc1)N1CCN(c2ccc([N+](=O)[O-])c(NCC3CCCO3)c2)CC1 (stereo unspecified) ?
STAT1 activator: inactive; APP 5'UTR act: inactive; FLuc stim CS: inactive; FLuc inh counter: inactive; NF-kB neuron act: inactive

Results for c1cc2c(cc1-c1csc(NNC3=NCCCCC3)n1)OCCO2 ?
STAT1 activator: 144; APP 5'UTR act: inactive; FLuc stim CS: inactive; FLuc inh counter: inactive; NF-kB neuron act: inactive

How did COc1cccc(C=Nc2cc(C)cc(C)c2)c1O do in these assays?
STAT1 activator: inactive; APP 5'UTR act: inactive; FLuc stim CS: inactive; FLuc inh counter: inactive; NF-kB neuron act: inactive

How did Cc1occc1C(=O)Nc1cccc(/C=C/C(=O)O)c1 do in these assays?
STAT1 activator: inactive; APP 5'UTR act: inactive

How did C/C(=N/NC(=O)c1ccc2nc[nH]c2c1)c1cccs1 do in these assays?
STAT1 activator: inactive; APP 5'UTR act: inactive; FLuc stim CS: inactive; FLuc inh counter: inactive; NF-kB neuron act: inactive

How did CCC(C)[C@H](NC(=O)NCCCn1ccnc1)C(=O)OC (stereo partly specified) do in these assays?
STAT1 activator: inactive; APP 5'UTR act: inactive; FLuc stim CS: inactive; FLuc inh counter: inactive; NF-kB neuron act: inactive

How did O=c1[nH]c(/C=C2\C=Nc3ccccc32)c(O)n1Cc1ccccc1F do in these assays?
STAT1 activator: inactive; APP 5'UTR act: inactive; FLuc stim CS: inactive; FLuc inh counter: inactive; NF-kB neuron act: 6.9

Results for CCN(CC)S(=O)(=O)c1ccc(C)c(NC(=O)CNCCN(C(C)C)C(C)C)c1 ?
STAT1 activator: inactive; APP 5'UTR act: inactive; FLuc stim CS: inactive; FLuc inh counter: inactive; NF-kB neuron act: inactive

What do the screens show for `c1cn2cc(-c3ccc4c(c3)OCO4)nc2s1`?
STAT1 activator: 141; APP 5'UTR act: 149; FLuc stim CS: inactive; FLuc inh counter: 78; NF-kB neuron act: 6.1

What do the screens show for `COc1ccc(CN(C(=O)c2ccco2)c2ccc(Br)cc2)cc1OC`?
STAT1 activator: inactive; APP 5'UTR act: inactive; FLuc stim CS: inactive; FLuc inh counter: inactive; NF-kB neuron act: inactive

Results for OCC1CCCCN1C(=S)Nc1cccc(Cl)c1 (stereo unspecified) ?
STAT1 activator: 130; APP 5'UTR act: inactive; FLuc stim CS: inactive; FLuc inh counter: inactive; NF-kB neuron act: inactive
